{"data": "Published values collected from several papers", "target": "Casein kinase I isoform alpha (CSNK1A1, Homo sapiens, UniProt P48729)", "note": "Lines come from different studies, so protocols differ."}
{"Structure (SMILES)": "CN(C)c1ncc(F)c(-c2cnn3ncccc23)n1", "effect on": "binding", "concentration": "1 µM", "remaining binding [%]": 98}
{"Structure (SMILES)": "O=C(c1ccc(Nc2ncc(Cl)c(-c3ccc(Cl)s3)n2)cc1)N1CCC(N2CCCC2)CC1", "effect on": "binding", "technique": "competition with immobilised ligand", "concentration": "1 µM", "remaining binding [%]": 97}
{"Structure (SMILES)": "CNC(=O)[C@@H]1CC[C@@H](n2c(-c3ccc4cnccc4c3)nc3ccc(C(=O)NCc4cccc(C(N)=O)c4)cc32)C1", "effect on": "binding", "technique": "competition with immobilised ligand", "concentration": "1 µM", "remaining binding [%]": 99}
{"Structure (SMILES)": "CCC(=N\\O)/C(C)=C/c1ccc(F)cc1", "effect on": "cell-free assay", "technique": "competition with immobilised ligand", "concentration": "1 µM", "remaining binding [%]": 74}
{"Structure (SMILES)": "N[C@@H]1CCN(c2nccc(-c3cnn4ncccc34)n2)C1", "effect on": "binding", "concentration": "1 µM", "remaining binding [%]": 12}
{"Structure (SMILES)": "O=C(NCCCN1CCOCC1)c1ccc(Nc2nccc(-c3cc4ccccc4s3)n2)cc1", "effect on": "binding", "technique": "competition with immobilised ligand", "concentration": "1 µM", "remaining binding [%]": 74}
{"Structure (SMILES)": "O=C(Nc1c[nH]nc1C(=O)NC1CCNCC1)c1cc(F)cc(F)c1", "effect on": "binding", "technique": "competition with immobilised ligand", "concentration": "1 µM", "remaining binding [%]": 75}
{"Structure (SMILES)": "Nc1ncc2c(n1)-c1c([nH]c3ccc(C#CC4CC4)cc13)CCCC2", "effect on": "binding", "technique": "competition with immobilised ligand", "concentration": "1 µM", "remaining binding [%]": 93}
{"Structure (SMILES)": "O=C(N1CCS(=O)(=O)CC1)N1C[C@H](c2ccc(OC(F)(F)F)cc2)C[C@H](c2nc(C3CC3)no2)C1", "effect on": "cell-free assay", "technique": "competition with immobilised ligand", "concentration": "1 µM", "remaining binding [%]": 100}
{"Structure (SMILES)": "Cc1cnn2ncc(-c3ccnc(N(C)C)n3)c2c1", "effect on": "binding", "concentration": "1 µM", "remaining binding [%]": 43}
{"Structure (SMILES)": "COc1ncc2cc3ccccc3nc2c1C#N", "effect on": "cell-free assay", "technique": "competition with immobilised ligand", "concentration": "5 µM", "remaining binding [%]": 97}
{"Structure (SMILES)": "COc1ccc2c(c1)O[C@H](c1ccc(OC)c(OC)c1)C[C@@H]2NC(=O)C1(c2ccc3c(c2)OC(F)(F)O3)CC1", "effect on": "cell-free assay", "technique": "competition with immobilised ligand", "concentration": "1 µM", "remaining binding [%]": 82}
{"Structure (SMILES)": "Cc1cnc(Nc2ccc(C(=O)N3CCC(N4CCCC4)CC3)cc2)nc1-c1cc2ccccc2s1", "effect on": "binding", "technique": "competition with immobilised ligand", "concentration": "1 µM", "remaining binding [%]": 60}
{"Structure (SMILES)": "Cn1nc(C(F)(F)F)cc1-c1cnc(N2CCc3cc(S(=O)(=O)Nc4c(F)cc(Cl)cc4F)cc(N4CCCC4=O)c32)nc1", "effect on": "cell-free assay", "technique": "competition with immobilised ligand", "concentration": "1 µM", "remaining binding [%]": 86}
{"Structure (SMILES)": "CN(C)c1nccc(-c2cnc3ncccn23)n1", "effect on": "binding", "concentration": "1 µM", "remaining binding [%]": 36}
{"Structure (SMILES)": "CS(=O)(=O)NCC[C@H](NC(=O)c1cncc2c1cnn2-c1ccc(F)cc1)c1ccnc(S(C)(=O)=O)c1", "effect on": "cell-free assay", "technique": "competition with immobilised ligand", "concentration": "1 µM", "remaining binding [%]": 100}
{"Structure (SMILES)": "c1cncc(-c2cccc(Nc3nccc(NC4CCCCC4)n3)c2)c1", "effect on": "binding", "technique": "competition with immobilised ligand", "concentration": "10 µM", "remaining binding [%]": 71}
{"Structure (SMILES)": "C[C@@H]1CCN(c2nccc(-c3cnn4ncccc34)n2)C1", "effect on": "binding", "concentration": "1 µM", "remaining binding [%]": 61}
{"Structure (SMILES)": "CC1=C(C#N)C(c2ccc3c(c2)c(NC(=O)c2ccccc2C)nn3C)C(C#N)=C(C)N1", "effect on": "cell-free assay", "technique": "competition with immobilised ligand", "concentration": "1 µM", "remaining binding [%]": 70}
{"Structure (SMILES)": "COc1ccnn2ncc(-c3ccnc(N(C)C)n3)c12", "effect on": "binding", "concentration": "1 µM", "remaining binding [%]": 55}
{"Structure (SMILES)": "COc1cnc(Nc2cccc(S(N)(=O)=O)c2)nc1N1CCN(c2ccccc2)CC1", "effect on": "binding", "technique": "competition with immobilised ligand", "concentration": "1 µM", "remaining binding [%]": 93}
{"Structure (SMILES)": "O=C(NC[C@@H]1[C@H]2CN(C(=O)OCc3cc(C(F)(F)F)cc(C(F)(F)F)c3)C[C@@H]12)c1ccc2[nH]nnc2c1", "effect on": "cell-free assay", "technique": "competition with immobilised ligand", "concentration": "1 µM", "remaining binding [%]": 100}
